According to article PMC7498158 (Journal of Medicinal Chemistry, 2020):

Tested on: PLAAT2–5
Assay: gel-based competitive ABPP, statements for all tested PLAAT members
Format: biochemical, human
Conditions: for activity on PLAAT2–5 (in words): 10 μM inhibitor, 30 min, active = residual protein labeling ≤50%; for hit potency for all tested PLAAT members (in words): focused library screen
In short: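 Human PLAAT cDNA (C-terminal FLAG, pcDNA3.1) was PEI-transfected into HEK293T; cytosol came from a 100,000g spin. Cytosol was preincubated with test compound (30 min, rt), then MB064 (20 min, rt). Conditions: PLAAT2 0.25 μg/μL, 250 nM; PLAAT3 0.5 μg/μL, 250 nM; PLAAT4/5 1 μg/μL, 500 nM. In-gel fluorescence was normalized to Coomassie, in triplicate. Single-concentration screen or IC50 from dose–response curves.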

Structure (SMILES) | activity on PLAAT2–5 (in words) | hit potency for all tested PLAAT members (in words)
O=C(NCc1ccccc1)C(F)(F)C(O)CCc1ccccc1 (stereo not drawn) [Compound 3] | inactive | –
O=C(CCc1ccc(Cl)cc1)C(=O)N1CCCCC1 [Compound 13] | did not show any activity | –
O=C(NCCc1ccccc1)C(O)CCc1ccc(Cl)cc1 (stereo not drawn) [Compound 23, 4-(4-Chlorophenyl)-2-hydroxy-N-phenethylbutanamide] | no activity | –
O=C(CCc1ccc(Cl)cc1)C(=O)N1CCOCC1 [Compound 15] | did not show any activity | –
O=C(CCc1ccc(Cl)cc1)C(=O)NCCCCc1ccccc1 [Compound 2] | – | submicromolar
CCOC(=O)C(F)(F)C(O)CCc1ccccc1 (stereo not drawn) [Compound 4] | inactive | –
CCN(CCc1ccccc1)C(=O)C(=O)CCc1ccc(Cl)cc1 [Compound 22] | did not show any activity | –
CN(CCc1ccccc1)C(=O)C(=O)CCc1ccc(Cl)cc1 [Compound 12] | complete loss of activity | –
COCCN(CCOC)C(=O)C(=O)CCc1ccc(Cl)cc1 [Compound 17] | did not show any activity | –
O=C(CCc1ccc(Cl)cc1)C(=O)NCCc1ccccc1 [Compound 1, 4-(4-Chlorophenyl)-2-oxo-N-phenethylbutanamide] | – | submicromolar
CN1CCN(C(=O)C(=O)CCc2ccc(Cl)cc2)CC1 [Compound 16] | did not show any activity | –
CN(C)C(=O)C(=O)CCc1ccc(Cl)cc1 [Compound 14] | did not show any activity | –
